From ChEMBL document CHEMBL1145239 (Bioorg Med Chem Lett, 2005)

Target: Dipeptidyl peptidase 4 (Rattus norvegicus, UniProt P14740)
Assay: Inhibitory concentration against rat dipeptidylpeptidase IV
In short: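 DPP-IV activity in rat plasma (10-fold diluted) by fluorescence with Gly-Pro-MCA substrate (100 µmol/L solution added); buffer PBS with 0.003% Brij-35. Inhibitor at various concentrations, room temperature, 60 min. Inhibition relative to solvent control; IC50 by logistic analysis.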

Sequence of Dipeptidyl peptidase 4 (P14740 whole entry): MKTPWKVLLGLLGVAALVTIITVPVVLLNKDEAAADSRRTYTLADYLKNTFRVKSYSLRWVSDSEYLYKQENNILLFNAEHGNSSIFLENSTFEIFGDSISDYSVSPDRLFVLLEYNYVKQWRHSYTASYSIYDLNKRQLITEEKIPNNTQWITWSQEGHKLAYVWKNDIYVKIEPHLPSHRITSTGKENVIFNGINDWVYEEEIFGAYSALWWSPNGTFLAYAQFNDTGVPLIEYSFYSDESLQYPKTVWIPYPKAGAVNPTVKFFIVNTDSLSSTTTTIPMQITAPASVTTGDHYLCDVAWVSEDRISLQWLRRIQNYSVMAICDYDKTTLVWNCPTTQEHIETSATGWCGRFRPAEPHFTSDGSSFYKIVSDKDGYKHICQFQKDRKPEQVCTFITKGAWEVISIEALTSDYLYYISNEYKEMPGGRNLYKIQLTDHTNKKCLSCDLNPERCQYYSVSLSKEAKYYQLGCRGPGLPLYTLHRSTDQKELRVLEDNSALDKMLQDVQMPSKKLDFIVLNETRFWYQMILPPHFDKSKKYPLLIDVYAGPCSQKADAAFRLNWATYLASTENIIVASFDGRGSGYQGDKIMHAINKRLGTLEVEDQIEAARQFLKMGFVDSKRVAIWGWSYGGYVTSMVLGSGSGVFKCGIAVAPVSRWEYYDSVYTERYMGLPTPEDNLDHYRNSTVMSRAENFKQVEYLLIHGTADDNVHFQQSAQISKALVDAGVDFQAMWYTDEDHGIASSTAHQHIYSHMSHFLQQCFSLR

Row | SMILES | IC50 [nM]
1 | N#C[C@@H]1CCCN1C(=O)[C@@H]1C[C@H](N)CN1 | 9.1
2 | N#C[C@@H]1CCCN1C(=O)[C@@H]1C[C@H](NC2CCCCC2)CN1 | 3.6
3 | N#C[C@@H]1CCCN1C(=O)[C@@H]1C[C@H](NS(=O)(=O)c2ccccc2)CN1 | 3.9
4 | N#C[C@@H]1CCCN1C(=O)[C@@H]1C[C@H](NCCc2ccccc2)CN1 | 1.5
5 | COc1ccc(N[C@@H]2CN[C@H](C(=O)N3CCC[C@H]3C#N)C2)cc1 | 0.28
6 | N#C[C@@H]1CCCN1C(=O)[C@@H]1C[C@H](NCc2ccccc2)CN1 | 3
7 | N#Cc1ccc(N[C@@H]2CN[C@H](C(=O)N3CCC[C@H]3C#N)C2)cc1C#N | 0.17
8 | N#Cc1ccc(N[C@@H]2CN[C@H](C(=O)N3CCC[C@H]3C#N)C2)cc1 | 0.26
9 | N#C[C@@H]1CCCN1C(=O)[C@@H]1C[C@H](NC(=O)Nc2ccccc2)CN1 | 1.1
10 | COc1ccc(N[C@@H]2CN[C@H](C(=O)N3CCC[C@H]3C#N)C2)cc1OC | 0.24
11 | N#C[C@@H]1CCCN1C(=O)[C@@H]1C[C@H](NC(=O)c2ccccc2)CN1 | 3.8
